Data as given in ChEMBL document CHEMBL1208664, “Structure-activity relationship studies of acridones as potential antipsoriatic agents. 1. Synthesis and antiproliferative activity of simple N-unsubstituted 10H-acridin-9-ones against human keratinocyte growth” (Eur J Med Chem, 2010).

Experiments:
HaCaT [1] = test: Antiproliferative activity against human HaCaT cells after 48 hrs by phase contrast microscopy; assay type: functional, cell-based
Method in brief: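 HaCaT keratinocytes were treated for 48 h, then dispersed cells were counted under phase-contrast microscopy. Inhibition = (1 − test/control) × 100, with test mean N=3 against control N=6–8. Significance was by Student's t-test.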

[2] = system: Radical scavenging activity; test: Antioxidant activity assessed as DPPH free radical scavenging activity after 30 mins; assay type: functional; conditions: in the assay text read “after 20 mins” for “after 30 mins”
Method in brief: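 Test compound in EtOH was mixed with an equal volume of DPPH in EtOH. The mix was shaken 30 s, held in the dark at RT for 20 min, shaken again 30 s, and the drop in absorbance at 520 nm was read. Scavenging % = (1 − test/control absorbance) × 100, with test N=3 and control N=8. EC50 came from nonlinear regression. NDGA and α-tocopherol were positive controls.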

HaCaT [3] = test: Antiproliferative activity against human HaCaT cells assessed as LDH release at 2 uM after 4 hrs by UV method

| SMILES | IC50 (HaCaT [1]) [µM] | EC50 [2] [µM] | Activity (HaCaT [3]) [mU/ml] | IC50 [2] [µM] |
| --- | --- | --- | --- | --- |
| O=c1c2ccccc2[nH]c2cc(O)ccc12 | > 50 |  |  |  |
| COc1ccc(C(N)=O)c2[nH]c3ccccc3c(=O)c12 | 8.8 | > 60 | 66.5 |  |
| COC(=O)c1ccc(O)c2c(=O)c3ccccc3[nH]c12 | 5.2 | > 60 | 58.8 |  |
| COC(=O)c1ccc(OC)c2c(=O)c3ccccc3[nH]c12 | 10.8 | > 60 | 63.7 |  |
| O=C(O)c1ccc(O)c2c(=O)c3ccccc3[nH]c12 | 49.2 | > 60 |  |  |
| COc1ccc(C(=O)O)c2[nH]c3ccccc3c(=O)c12 | > 50 | > 60 |  |  |
| O=c1c2ccccc2[nH]c2cc(OCc3ccccc3)cc(O)c12 | 47.8 |  |  |  |
| O=c1c2ccccc2[nH]c2cc(OCCc3ccccc3)cc(O)c12 | 21 |  |  |  |
| CC(=O)c1ccc2[nH]c3ccccc3c(=O)c2c1O | 17.1 | > 60 |  |  |
| O=C(c1ccccc1)c1ccc2[nH]c3ccccc3c(=O)c2c1O | 1.6 | > 60 | 88.9 |  |
| CC(=O)Oc1cccc2[nH]c3ccccc3c(=O)c12 | 21.5 |  |  |  |
| O=C(Oc1cccc2[nH]c3ccccc3c(=O)c12)c1ccccc1 | 12.4 | > 60 |  |  |
| O=c1c2c(O)cccc2[nH]c2cccc(O)c12 | 39.5 | > 60 |  |  |
| COc1cccc2[nH]c3cccc(OC)c3c(=O)c12 | > 50 |  |  |  |
| O=c1c2ccccc2[nH]c2c(O)cccc12 | > 50 | 6.8 |  |  |
| COc1ccc2c(=O)c3ccccc3[nH]c2c1 | > 50 |  |  |  |
| COc1cccc2c(=O)c3ccccc3[nH]c12 | > 50 | > 60 |  |  |
| O=c1c2ccccc2[nH]c2c(O)ccc(O)c12 | 10 | 8.8 | 61.2 |  |
| COc1ccc(OC)c2c(=O)c3ccccc3[nH]c12 | > 50 | > 60 |  |  |
| COc1ccc(O)c2c(=O)c3ccccc3[nH]c12 | 17.5 | > 60 |  |  |

| SMILES | IC50 (HaCaT [1]) [µM] | EC50 [2] [µM] | Activity (HaCaT [3]) [mU/ml] | IC50 [2] [µM] |
| --- | --- | --- | --- | --- |
| O=c1c2ccc(O)cc2[nH]c2cccc(O)c12 | 4.5 | > 60 | 77.7 |  |
| COc1ccc2c(=O)c3c(OC)cccc3[nH]c2c1 | > 50 |  |  |  |
| O=c1c2cc(O)ccc2[nH]c2cccc(O)c12 | 48.8 | 3.9 |  |  |
| COc1ccc2[nH]c3cccc(OC)c3c(=O)c2c1 | > 50 |  |  |  |
| O=c1c2cccc(O)c2[nH]c2cc(O)cc(O)c12 | 8.4 | 15 | 69.9 |  |
| O=c1c2c(O)cccc2[nH]c2cc(O)cc(O)c12 | 2 | > 60 | 69.3 |  |
| COc1cc(OC)c2c(=O)c3c(OC)cccc3[nH]c2c1 | 45.3 |  |  |  |
| COc1cccc2[nH]c3cc(O)cc(O)c3c(=O)c12 | 28.3 |  |  |  |
| COc1ccc(O)c2c(=O)c3c(O)cccc3[nH]c12 | > 50 | > 60 |  |  |
| COc1ccc(OC)c2c(=O)c3c(OC)cccc3[nH]c12 | > 50 | > 60 |  |  |
| Cc1cc(O)c2c(=O)c3ccccc3[nH]c2c1 | > 50 |  |  |  |
| Cc1cc(O)cc2[nH]c3ccccc3c(=O)c12 | 27.3 |  |  |  |
| Cc1ccc2c(=O)c3c(O)cc(O)cc3[nH]c2c1 | > 50 |  |  |  |
| Cc1ccc(O)c2c(=O)c3ccccc3[nH]c12 | 25.7 | > 60 |  |  |
| COc1ccc(C)c2[nH]c3ccccc3c(=O)c12 | 46.7 | > 60 |  |  |
| O=c1c2ccccc2[nH]c2c(Cl)ccc(O)c12 | 26.3 | > 60 |  |  |
| COc1ccc(Cl)c2[nH]c3ccccc3c(=O)c12 | 43.8 | > 60 |  |  |
| O=c1c2ccccc2[nH]c2c([N+](=O)[O-])ccc(O)c12 | 47.3 | > 60 |  |  |
| COc1ccc([N+](=O)[O-])c2[nH]c3ccccc3c(=O)c12 | > 50 | > 60 |  |  |
| Nc1ccc(O)c2c(=O)c3ccccc3[nH]c12 | > 50 | 7.6 |  |  |

| SMILES | IC50 (HaCaT [1]) [µM] | EC50 [2] [µM] | Activity (HaCaT [3]) [mU/ml] | IC50 [2] [µM] |
| --- | --- | --- | --- | --- |
| COc1ccc(N)c2[nH]c3ccccc3c(=O)c12 | > 50 | 7.7 |  |  |
| N#Cc1ccc(O)c2c(=O)c3ccccc3[nH]c12 | 27.9 | > 60 |  |  |
| COc1ccc(C#N)c2[nH]c3ccccc3c(=O)c12 | > 50 | > 60 |  |  |
| NC(=O)c1ccc(O)c2c(=O)c3ccccc3[nH]c12 | 4.7 | > 60 | 68.1 |  |
| Cc1cccc2c(O)c3c(O)cc(O)cc3nc12 | > 50 |  |  |  |
| COc1cc(O)c2c(O)c3cccc(OC)c3nc2c1 | 34.3 |  |  |  |
| O=c1c2ccccc2[nH]c2ccc(O)cc12 | > 50 | 2.7 |  |  |
| COc1cc(O)c2c(=O)c3ccccc3[nH]c2c1 | 46.3 |  |  |  |
| COc1cccc2[nH]c3ccccc3c(=O)c12 | > 50 | > 60 |  |  |
| COc1cc(OC)c2c(=O)c3ccccc3[nH]c2c1 | > 50 |  |  |  |
| O=c1c2ccccc2[nH]c2cc(O)cc(O)c12 | 19.8 | > 60 |  |  |
| COc1ccc2[nH]c3ccccc3c(=O)c2c1 | > 50 |  |  |  |
| O=c1c2ccccc2[nH]c2cccc(O)c12 | > 50 | > 60 |  |  |
| Cc1cccc2nc3cc(O)cc(O)c3c(O)c12 | 0.8 | > 60 | 71.5 |  |
| COc1cccc2c(O)c3c(O)cc(O)cc3nc12 | 21.3 |  |  |  |
| Cc1c(C)c2c(c(C)c1O)CC[C@@](C)(CCC[C@H](C)CCC[C@H](C)CCCC(C)C)O2 [ALPHA-TOCOPHEROL] |  |  |  | 8.2 |
| O=C1c2c(O)cccc2Cc2cccc(O)c21 [ANTHRALIN] |  | 16.7 | 122.8 |  |
| CC(Cc1ccc(O)c(O)c1)C(C)Cc1ccc(O)c(O)c1 (stereo not given) [NORDIHYDROGUAIARETIC ACID] |  |  |  | 4.2 |
